Measured values: ChEMBL document CHEMBL1145382, “Novel ergopeptides as dual ligands for adenosine and dopamine receptors” (J Med Chem, 2007)
Active and inactive are the calls of the source. No cut-off for these calls is given here.

What follows are compounds tested against T1, Adenosine receptor A1 (Homo sapiens) (UniProt P30542) (assay: Displacement of [3H]R-PIA from adenosine A1 receptor in lamb striatum membrane at 50 uM after 1 hr). Conditions: Ovis aries, target entry is the homologue from another species.
T1 sequence (whole entry): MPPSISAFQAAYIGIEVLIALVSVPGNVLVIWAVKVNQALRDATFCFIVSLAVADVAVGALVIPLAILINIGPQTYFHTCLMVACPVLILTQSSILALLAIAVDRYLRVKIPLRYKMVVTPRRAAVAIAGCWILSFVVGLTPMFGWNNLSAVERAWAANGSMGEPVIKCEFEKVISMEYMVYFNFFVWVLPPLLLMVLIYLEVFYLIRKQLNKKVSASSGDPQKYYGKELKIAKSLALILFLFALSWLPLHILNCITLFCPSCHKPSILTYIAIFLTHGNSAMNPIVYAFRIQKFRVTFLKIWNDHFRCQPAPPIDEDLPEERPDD
Assay type: cell membranes
Outline: (§1)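 Single-concentration screen at 50 µM ergopeptide on lamb striatal membranes (0.5 mg protein/mL), 22 °C, 50 mM Tris-HCl pH 7.4. Radioligands: [3H]SCH 23390 1.2 nM (D1), [3H]YM 09151-2 0.9 nM (D2), [3H]R-PIA 2.2 nM (A1, with MgCl2 and ADA), [3H]CGS 21680 20.1 nM (A2A, with MgCl2 and ADA). Specific binding displaced, after filtration and scintillation counting.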

Row | SMILES | Activity [%]
1 | CC(C)[C@H](NC(=O)[C@@H]1C=C2c3cccc4[nH]cc(c34)C[C@H]2N(C)C1)C(=O)N[C@@H](CCC1CCCCC1)C(=O)N1CCCC(C(N)=O)C1 (some centres not stated) | < 40

The compounds below were run against T2, Adenosine receptor A2a (Homo sapiens, UniProt P29274) (assay: Agonist activity at adenosine A2A receptor in SH-SY5Y cells assessed as CGS-induced intracellular cAMP production at 50 uM). Conditions: not given.
T2 sequence (P29274 whole entry): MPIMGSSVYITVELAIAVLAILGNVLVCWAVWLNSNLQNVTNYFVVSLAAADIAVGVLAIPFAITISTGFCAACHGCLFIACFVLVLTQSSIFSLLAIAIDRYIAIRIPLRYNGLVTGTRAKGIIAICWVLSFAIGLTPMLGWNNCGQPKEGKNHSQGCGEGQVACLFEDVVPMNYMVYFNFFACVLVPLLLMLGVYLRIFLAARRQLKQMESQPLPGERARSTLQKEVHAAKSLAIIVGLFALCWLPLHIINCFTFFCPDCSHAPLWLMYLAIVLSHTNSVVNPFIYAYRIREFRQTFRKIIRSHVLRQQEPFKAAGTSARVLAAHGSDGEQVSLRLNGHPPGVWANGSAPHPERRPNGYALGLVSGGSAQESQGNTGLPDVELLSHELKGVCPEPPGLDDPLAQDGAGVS
Assay type: functional, cell-based
Outline: (§2)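 SH-SY5Y neuroblastoma cells, endogenous A2AR, stably carrying human D2LR. Serum-starved 12-16 h, in HBSS with 50 µM zardaverine for 10 min, then 50 µM ergopeptide, alone or with the A2AR agonist CGS. 35 min total incubation. cAMP by competitive enzyme immunoassay. Three to six determinations, Student's t test.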

Row | SMILES | Activity
2 | CC(C)[C@H](NC(=O)[C@@H]1C=C2c3cccc4[nH]cc(c34)C[C@H]2N(C)C1)C(=O)N[C@@H](CCC1CCCCC1)C(=O)N1CCCC(C(N)=O)C1 (some centres not stated) | inactive

What follows are compounds tested against D(1A) dopamine receptor (Homo sapiens) (UniProt P21728) (assay: Displacement of [3H]SCH 23390 from dopamine D1 receptor in lamb striatum membrane at 50 uM after 1 hr). Conditions: Ovis aries, target entry is the homologue from another species.
Chain of D(1A) dopamine receptor (Homo sapiens) (P21728 whole entry): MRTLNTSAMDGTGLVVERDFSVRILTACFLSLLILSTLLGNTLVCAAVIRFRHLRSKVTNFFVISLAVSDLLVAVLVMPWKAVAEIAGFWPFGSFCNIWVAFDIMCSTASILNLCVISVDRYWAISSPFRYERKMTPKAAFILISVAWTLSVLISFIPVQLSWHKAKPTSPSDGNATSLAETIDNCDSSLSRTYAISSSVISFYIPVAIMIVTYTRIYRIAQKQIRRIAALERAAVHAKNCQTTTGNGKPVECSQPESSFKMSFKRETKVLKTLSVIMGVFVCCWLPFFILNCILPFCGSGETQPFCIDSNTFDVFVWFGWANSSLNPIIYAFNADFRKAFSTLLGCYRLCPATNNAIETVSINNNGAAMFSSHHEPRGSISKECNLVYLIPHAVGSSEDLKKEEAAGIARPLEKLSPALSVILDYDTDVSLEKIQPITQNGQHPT
Assay type: cell membranes
Outline: as §1

Row | SMILES | Activity [%]
3 | CC(C)[C@H](NC(=O)[C@@H]1C=C2c3cccc4[nH]cc(c34)C[C@H]2N(C)C1)C(=O)N[C@@H](CCC1CCCCC1)C(=O)N1CCCC(C(N)=O)C1 (some centres not stated) | < 40

What follows are compounds tested against T2, Adenosine receptor A2a (assay: Displacement of [3H]CGS 21680 from adenosine A2A receptor in lamb striatum membrane at 50 uM after 2 hrs). Conditions: Ovis aries, target entry is the homologue from another species.
Assay type: cell membranes
Outline: as §1

Row | SMILES | Activity [%]
4 | CC(C)[C@H](NC(=O)[C@@H]1C=C2c3cccc4[nH]cc(c34)C[C@H]2N(C)C1)C(=O)N[C@@H](CCC1CCCCC1)C(=O)N1CCCC(C(N)=O)C1 (some centres not stated) | < 40

Each compound was assayed against D(2) dopamine receptor (Homo sapiens) (UniProt P14416) (assay: Displacement of [3H]YM 09151-2 from dopamine D2 receptor in lamb striatum membrane at 50 uM after 2 hrs). Conditions: Ovis aries, target entry is the homologue from another species.
Chain of D(2) dopamine receptor (Homo sapiens) (P14416 whole entry): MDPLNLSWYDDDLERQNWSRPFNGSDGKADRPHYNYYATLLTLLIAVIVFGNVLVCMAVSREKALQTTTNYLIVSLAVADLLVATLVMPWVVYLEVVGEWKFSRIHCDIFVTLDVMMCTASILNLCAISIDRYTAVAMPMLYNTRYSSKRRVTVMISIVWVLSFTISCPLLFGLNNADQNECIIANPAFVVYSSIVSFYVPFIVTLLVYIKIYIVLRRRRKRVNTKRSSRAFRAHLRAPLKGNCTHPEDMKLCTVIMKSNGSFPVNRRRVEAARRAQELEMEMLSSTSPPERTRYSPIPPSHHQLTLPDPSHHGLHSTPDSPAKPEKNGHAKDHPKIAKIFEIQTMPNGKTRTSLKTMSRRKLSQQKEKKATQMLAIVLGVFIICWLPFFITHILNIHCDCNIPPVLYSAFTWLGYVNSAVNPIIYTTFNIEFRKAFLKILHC
Assay type: cell membranes
Outline: as §1

Row | SMILES | Activity [%]
5 | CC(C)[C@H](NC(=O)[C@@H]1C=C2c3cccc4[nH]cc(c34)C[C@H]2N(C)C1)C(=O)N[C@@H](CCC1CCCCC1)C(=O)N1CCCC(C(N)=O)C1 (some centres not stated) | < 40

What follows are compounds tested against D(1A) dopamine receptor (Homo sapiens) (UniProt P21728) (assay: Antagonist activity at dopamine D1 receptor transfected in mouse L(tk-) cells assessed as inhibition of SKF-induced stimulation of forskolin-induced cAMP levels). Conditions: not given.
Assay type: functional, cell-based
Outline: (§3)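 Mouse Ltk- fibroblasts cotransfected with human A1R and D1R, serum-starved 12-16 h. In HBSS with 50 µM zardaverine, then 50 µM ergopeptide, with or without 20 nM SKF or 50 µM SCH. 35 min total incubation. cAMP by competitive enzyme immunoassay. Three to six determinations, t test.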

Row | SMILES | Activity
6 | CC(C)[C@H](NC(=O)[C@@H]1C=C2c3cccc4[nH]cc(c34)C[C@H]2N(C)C1)C(=O)N[C@@H](CCC1CCCCC1)C(=O)N1CCCC(C(N)=O)C1 (some centres not stated) | inactive

The compounds below were run against T1, Adenosine receptor A1 (Homo sapiens) (assay: Agonist activity at adenosine A1 receptor transfected in mouse L(tk-) cells assessed as decrease in forskolin-induced cAMP levels). Conditions: not given.
Assay type: functional, cell-based
Outline: (§4)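 Mouse Ltk- fibroblasts cotransfected with human A1R and D1R, preincubated 5-10 min at 22 °C with 50 µM SCH to block D1R. Then 50 µM zardaverine, 10 µM forskolin, and 50 µM ergopeptide, with or without 20 nM R-PIA or 50 µM DPCPX. 35 min total. cAMP by enzyme immunoassay. Three to six determinations.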

Row | SMILES | Activity
7 | CC(C)[C@H](NC(=O)[C@@H]1C=C2c3cccc4[nH]cc(c34)C[C@H]2N(C)C1)C(=O)N[C@@H](CCC1CCCCC1)C(=O)N1CCCC(C(N)=O)C1 (some centres not stated) | inactive

What follows are compounds tested against T2, Adenosine receptor A2a (assay: Antagonist activity at adenosine A2A receptor in SH-SY5Y cells assessed as CGS-induced intracellular cAMP production at 50 uM). Conditions: not given.
Assay type: functional, cell-based
Outline: as §2

Row | SMILES | Activity
8 | CC(C)[C@H](NC(=O)[C@@H]1C=C2c3cccc4[nH]cc(c34)C[C@H]2N(C)C1)C(=O)N[C@@H](CCC1CCCCC1)C(=O)N1CCCC(C(N)=O)C1 (some centres not stated) | Active

Each compound was assayed against D(2) dopamine receptor (Homo sapiens) (UniProt P14416) (assay: Antagonist activity at dopamine D2 receptor in SH-SY5Y cells assessed as effect on forskolin-activated intracellular cAMP production at 50 uM). Conditions: not given.
Assay type: functional, cell-based
Outline: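 SH-SY5Y cells expressing human D2LR, preincubated 5-10 min at 22 °C with 5 µM ZM to block A2AR. Then 50 µM zardaverine, 10 µM forskolin, and 50 µM ergopeptide, with or without 150 nM quinpirole or 50 µM raclopride. 35 min total. cAMP by enzyme immunoassay. Three to six determinations, t test.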

Row | SMILES | Activity
9 | CC(C)[C@H](NC(=O)[C@@H]1C=C2c3cccc4[nH]cc(c34)C[C@H]2N(C)C1)C(=O)N[C@@H](CCC1CCCCC1)C(=O)N1CCCC(C(N)=O)C1 (some centres not stated) | Active

What follows are compounds tested against T2, Adenosine receptor A2a (assay: Displacement of [3H]CGS 21680 from adenosine A2A receptor in lamb striatum membrane after 2 hrs). Conditions: target entry is the homologue from another species.
Assay type: cell membranes, Ovis aries
Outline: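 Lamb striatal membranes (0.5 mg protein/mL), 22 °C, 50 mM Tris-HCl pH 7.4, with increasing ergopeptide concentrations. Conditions per receptor: D1 1.2 nM [3H]SCH 23390, 1 mM dopamine nonspecific. D2 0.9 nM [3H]YM 09151-2, 100 µM raclopride nonspecific. A1 2.2 nM [3H]R-PIA, 10 mM MgCl2, 0.2 U/mL ADA, 50 µM R-PIA nonspecific. A2A 20.1 nM [3H]CGS 21680, 10 mM MgCl2, 2 U/mL ADA, 1 mM CGS 21680 nonspecific. Filtration, scintillation counting. KD by nonlinear one- or two-site fit. Three to six determinations.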

Row | SMILES | Kd [µM]
10 | CC(C)[C@H](NC(=O)[C@@H]1C=C2c3cccc4[nH]cc(c34)C[C@H]2N(C)C1)C(=O)N[C@@H](CCC1CCCCC1)C(=O)N1CCCC(C(N)=O)C1 (some centres not stated) | 50

What follows are compounds tested against D(1A) dopamine receptor (Homo sapiens) (UniProt P21728) (assay: Agonist activity at dopamine D1 receptor transfected in mouse L(tk-) cells assessed as stimulation of cAMP levels). Conditions: not given.
Assay type: functional, cell-based
Outline: as §3

Row | SMILES | Activity
11 | CC(C)[C@H](NC(=O)[C@@H]1C=C2c3cccc4[nH]cc(c34)C[C@H]2N(C)C1)C(=O)N[C@@H](CCC1CCCCC1)C(=O)N1CCCC(C(N)=O)C1 (some centres not stated) | Active

These compounds were tested against T1, Adenosine receptor A1 (Homo sapiens) (assay: Antagonist activity at adenosine A1 receptor transfected in mouse L(tk-) cells assessed as inhibition of R-PIA-induced decrease in forskolin-induced cAMP levels). Conditions: not given.
Assay type: functional, cell-based
Outline: as §4

Row | SMILES | Activity
12 | CC(C)[C@H](NC(=O)[C@@H]1C=C2c3cccc4[nH]cc(c34)C[C@H]2N(C)C1)C(=O)N[C@@H](CCC1CCCCC1)C(=O)N1CCCC(C(N)=O)C1 (some centres not stated) | Active
